From ChEMBL document CHEMBL4689842, “EUbOPEN Chemogenomics Library wave 1” (2021)

What was measured:
Format in all cases: toxicity, cell-based
Fibroblast = test: Incucyte cell viability with human fibroblast; details: 10 µM, compound concentration 10 uM; further: filed as whole numbers so only -1 and 0 and 1 occur
U2OS [1] = test: Incucyte cell viability with U2OS; details: human, 10 µM, compound concentration 10 uM; further: filed as whole numbers so only -1 and 0 and 1 occur
U2OS [2] = test: Multiplex assay against U2OS; details: human
Method in brief: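 At seeding, live cells were stained with Hoechst33342, BioTracker Green Microtubule Cytoskeleton Dye, MitoTracker Red and Annexin V Alexa Fluor 680. After compound addition they were imaged on a CQ1 microscope at 37°C and 5% CO2, and CellPathfinder machine-learning gating sorted them into Hoechst high-intensity objects or normal cells, with normal cells further split into healthy, pyknosed or fragmented nuclei and pyknosed cells into mitotic or apoptotic. Tubulin, mitochondrial-mass and membrane-permeability phenotypes are given as per cents of cells with healthy nuclei.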

HEK-293T = test: Incucyte cell viability with HEK293T; details: human, 10 µM, compound concentration 10 uM; further: filed as whole numbers so only -1 and 0 and 1 occur
[3] = 0 h, replicate number 1, timepoint 0 hours
[4] = 24 h, replicate number 1, timepoint 24 hours
[5] = 6 h, replicate number 1, timepoint 6 hours
[6] = 12 h, replicate number 1, timepoint 12 hours
[7] = 18 h, replicate number 1, timepoint 18 hours
[8] = 12 h, 1 µM, compound concentration 1 uM, replicate 1
[9] = 12 h, 1 µM, compound concentration 1 uM, replicate 2
[10] = 12 h, 10 µM, compound concentration 10 uM, replicate 1
[11] = 12 h, 10 µM, compound concentration 10 uM, replicate 2
[12] = 24 h, 1 µM, compound concentration 1 uM, replicate 1
[13] = 24 h, 1 µM, compound concentration 1 uM, replicate 2
[14] = 24 h, 10 µM, compound concentration 10 uM, replicate 1
[15] = 24 h, 10 µM, compound concentration 10 uM, replicate 2

CN(C)CCOc1ccc(-c2nc(-c3ccncc3)c(-c3ccc4c(c3)CC/C4=N\O)[nH]2)cc1 [SB590885]
Growth Rate (Fibroblast; [3]): 0
Growth Rate (Fibroblast; 18 h, replicate number 2, timepoint 18 hours): 1
Growth Rate (Fibroblast; [4]): 1
Growth Rate (Fibroblast; 24 h, replicate number 2, timepoint 24 hours): 0
Growth Rate (U2OS [1]; 0 h, replicate number 2, timepoint 0 hours): 1
Growth Rate (U2OS [1]; [5]): 0
Growth Rate (U2OS [1]; [6]): 0
Growth Rate (U2OS [1]; [7]): 0
Growth Rate (U2OS [1]; [4]): 0
Population Apoptotic (%) (U2OS [2]; [8]): 72%
Population Fragmented Nuclei (%) (U2OS [2]; [8]): 22%
Population Healthy Nuclei (%) (U2OS [2]; [8]): 42%
Population Hoechst High Intensity Objects (%) (U2OS [2]; [8]): 9%
Population Membrane Permeable-Phenotype (%) (U2OS [2]; [8]): 45%
Population Mitochondria Different-Phenotype (%) (U2OS [2]; [8]): 30%
Population Mitotic Cells (%) (U2OS [2]; [8]): 27%
Population Normal (%) (U2OS [2]; [8]): 90%
Population Pyknosed Nuclei (%) (U2OS [2]; [8]): 34%
Population Tubulin-Different-Phenotype (%) (U2OS [2]; [8]): 54%
Total Cell Count (U2OS [2]; [8]): 200
Population Apoptotic (%) (U2OS [2]; [9]): 88%
Population Fragmented Nuclei (%) (U2OS [2]; [9]): 41%
Population Healthy Nuclei (%) (U2OS [2]; [9]): 34%
Population Hoechst High Intensity Objects (%) (U2OS [2]; [9]): 15%
Population Membrane Permeable-Phenotype (%) (U2OS [2]; [9]): 38%
Population Mitochondria Different-Phenotype (%) (U2OS [2]; [9]): 28%
Population Mitotic Cells (%) (U2OS [2]; [9]): 11%
Population Normal (%) (U2OS [2]; [9]): 84%
Population Pyknosed Nuclei (%) (U2OS [2]; [9]): 23%
Population Tubulin-Different-Phenotype (%) (U2OS [2]; [9]): 51%
Total Cell Count (U2OS [2]; [9]): 155
Population Apoptotic (%) (U2OS [2]; [10]): 42%
Population Fragmented Nuclei (%) (U2OS [2]; [10]): 5%
Population Hoechst High Intensity Objects (%) (U2OS [2]; [10]): 3%
Population Membrane Permeable-Phenotype (%) (U2OS [2]; [10]): 11%
Population Mitochondria Different-Phenotype (%) (U2OS [2]; [10]): 23%
Population Mitotic Cells (%) (U2OS [2]; [10]): 57%
Population Normal (%) (U2OS [2]; [10]): 96%
Population Pyknosed Nuclei (%) (U2OS [2]; [10]): 7%
Population Tubulin-Different-Phenotype (%) (U2OS [2]; [10]): 26%
Total Cell Count (U2OS [2]; [10]): 149
Population Apoptotic (%) (U2OS [2]; [11]): 37%
Population Fragmented Nuclei (%) (U2OS [2]; [11]): 6%
Population Healthy Nuclei (%) (U2OS [2]; [11]): 87%
Population Hoechst High Intensity Objects (%) (U2OS [2]; [11]): 10%
Population Membrane Permeable-Phenotype (%) (U2OS [2]; [11]): 14%
Population Mitochondria Different-Phenotype (%) (U2OS [2]; [11]): 28%
Population Mitotic Cells (%) (U2OS [2]; [11]): 62%
Population Normal (%) (U2OS [2]; [11]): 89%
Population Pyknosed Nuclei (%) (U2OS [2]; [11]): 5%
Population Tubulin-Different-Phenotype (%) (U2OS [2]; [11]): 33%
Total Cell Count (U2OS [2]; [11]): 78
Population Apoptotic (%) (U2OS [2]; [12]): 85%
Population Fragmented Nuclei (%) (U2OS [2]; [12]): 15%
Population Healthy Nuclei (%) (U2OS [2]; [12]): 38%
Population Hoechst High Intensity Objects (%) (U2OS [2]; [12]): 19%
Population Membrane Permeable-Phenotype (%) (U2OS [2]; [12]): 34%
Population Mitochondria Different-Phenotype (%) (U2OS [2]; [12]): 34%
Population Mitotic Cells (%) (U2OS [2]; [12]): 14%
Population Normal (%) (U2OS [2]; [12]): 80%
Population Pyknosed Nuclei (%) (U2OS [2]; [12]): 45%
Population Tubulin-Different-Phenotype (%) (U2OS [2]; [12]): 37%
Total Cell Count (U2OS [2]; [12]): 280
Population Apoptotic (%) (U2OS [2]; [13]): 91%
Population Fragmented Nuclei (%) (U2OS [2]; [13]): 35%
Population Healthy Nuclei (%) (U2OS [2]; [13]): 25%
Population Hoechst High Intensity Objects (%) (U2OS [2]; [13]): 21%
Population Membrane Permeable-Phenotype (%) (U2OS [2]; [13]): 33%
Population Mitochondria Different-Phenotype (%) (U2OS [2]; [13]): 41%
Population Mitotic Cells (%) (U2OS [2]; [13]): 8%
Population Normal (%) (U2OS [2]; [13]): 78%
Population Pyknosed Nuclei (%) (U2OS [2]; [13]): 38%
Population Tubulin-Different-Phenotype (%) (U2OS [2]; [13]): 30%
Total Cell Count (U2OS [2]; [13]): 196
Population Apoptotic (%) (U2OS [2]; [14]): 44%
Population Fragmented Nuclei (%) (U2OS [2]; [14]): 5%
Population Healthy Nuclei (%) (U2OS [2]; [14]): 90%
Population Hoechst High Intensity Objects (%) (U2OS [2]; [14]): 2%
Population Membrane Permeable-Phenotype (%) (U2OS [2]; [14]): 12%
Population Mitochondria Different-Phenotype (%) (U2OS [2]; [14]): 21%
Population Mitotic Cells (%) (U2OS [2]; [14]): 55%
Population Normal (%) (U2OS [2]; [14]): 97%
Population Pyknosed Nuclei (%) (U2OS [2]; [14]): 3%
Population Tubulin-Different-Phenotype (%) (U2OS [2]; [14]): 30%
Total Cell Count (U2OS [2]; [14]): 144
Population Apoptotic (%) (U2OS [2]; [15]): 50%
Population Fragmented Nuclei (%) (U2OS [2]; [15]): 7%
Population Healthy Nuclei (%) (U2OS [2]; [15]): 89%
Population Hoechst High Intensity Objects (%) (U2OS [2]; [15]): 7%
Population Membrane Permeable-Phenotype (%) (U2OS [2]; [15]): 8%
Population Mitochondria Different-Phenotype (%) (U2OS [2]; [15]): 38%
Population Mitotic Cells (%) (U2OS [2]; [15]): 50%
Population Normal (%) (U2OS [2]; [15]): 92%
Population Tubulin-Different-Phenotype (%) (U2OS [2]; [15]): 37%
Total Cell Count (U2OS [2]; [15]): 80
Growth Rate (HEK-293T; [3]): 1
Growth Rate (HEK-293T; [5]): 0
Growth Rate (HEK-293T; [6]): 0
Growth Rate (HEK-293T; [7]): 0
Growth Rate (HEK-293T; [4]): 0
